Laboratory results published in ChEMBL document CHEMBL5260797, “N-(1-Benzyl-3,5-dimethyl-1H-pyrazol-4-yl)benzamides: Antiproliferative Activity and Effects on mTORC1 and Autophagy” (ACS Med Chem Lett, 2017).
Values after ≈ are worked out from the molar mass of the structure shown. Active and inactive are the calls of the source. No cut-off for these calls is given here.

Tests used:
MIA PaCa-2 = experiment: Antiproliferative activity against human MIA PaCa-2 cells assessed as cell viability measured after 72 hrs by MTT assay; format: functional, cell-based; details: MIA PaCa-2, 72 h
In short: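 MIA PaCa-2 pancreatic cancer cells; EC50 values determined in triplicate.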

[1] = Metabolic stability in human plasma assessed as parent compound remaining measured after 24 hrs by LC-MS/MS analysis; format: ADME, cell-free; details: read-out: Stability
[2] = Cytotoxicity against human ARPE-19 cells assessed as cell viability measured after 72 hrs by MTT assay; format: toxicity, cell-based
mTORC1 (Homo sapiens) [3] = target: T1, mTORC1 (Homo sapiens) (UniProt P42345+Q8N122+Q9BVC4); experiment: Inhibition of mTORC1 reactivation in human ARPE-19 cells assessed as reduction of P70 phosphorylation at 10 uM preincubated for 4 hrs under starvation/refeed condition measured after 1 hr in complete medium by Western blot analysis; format: cell-based; details: time 5.0 hrs
T1 sequence (Q8N122 whole entry, looked up, other chains not shown): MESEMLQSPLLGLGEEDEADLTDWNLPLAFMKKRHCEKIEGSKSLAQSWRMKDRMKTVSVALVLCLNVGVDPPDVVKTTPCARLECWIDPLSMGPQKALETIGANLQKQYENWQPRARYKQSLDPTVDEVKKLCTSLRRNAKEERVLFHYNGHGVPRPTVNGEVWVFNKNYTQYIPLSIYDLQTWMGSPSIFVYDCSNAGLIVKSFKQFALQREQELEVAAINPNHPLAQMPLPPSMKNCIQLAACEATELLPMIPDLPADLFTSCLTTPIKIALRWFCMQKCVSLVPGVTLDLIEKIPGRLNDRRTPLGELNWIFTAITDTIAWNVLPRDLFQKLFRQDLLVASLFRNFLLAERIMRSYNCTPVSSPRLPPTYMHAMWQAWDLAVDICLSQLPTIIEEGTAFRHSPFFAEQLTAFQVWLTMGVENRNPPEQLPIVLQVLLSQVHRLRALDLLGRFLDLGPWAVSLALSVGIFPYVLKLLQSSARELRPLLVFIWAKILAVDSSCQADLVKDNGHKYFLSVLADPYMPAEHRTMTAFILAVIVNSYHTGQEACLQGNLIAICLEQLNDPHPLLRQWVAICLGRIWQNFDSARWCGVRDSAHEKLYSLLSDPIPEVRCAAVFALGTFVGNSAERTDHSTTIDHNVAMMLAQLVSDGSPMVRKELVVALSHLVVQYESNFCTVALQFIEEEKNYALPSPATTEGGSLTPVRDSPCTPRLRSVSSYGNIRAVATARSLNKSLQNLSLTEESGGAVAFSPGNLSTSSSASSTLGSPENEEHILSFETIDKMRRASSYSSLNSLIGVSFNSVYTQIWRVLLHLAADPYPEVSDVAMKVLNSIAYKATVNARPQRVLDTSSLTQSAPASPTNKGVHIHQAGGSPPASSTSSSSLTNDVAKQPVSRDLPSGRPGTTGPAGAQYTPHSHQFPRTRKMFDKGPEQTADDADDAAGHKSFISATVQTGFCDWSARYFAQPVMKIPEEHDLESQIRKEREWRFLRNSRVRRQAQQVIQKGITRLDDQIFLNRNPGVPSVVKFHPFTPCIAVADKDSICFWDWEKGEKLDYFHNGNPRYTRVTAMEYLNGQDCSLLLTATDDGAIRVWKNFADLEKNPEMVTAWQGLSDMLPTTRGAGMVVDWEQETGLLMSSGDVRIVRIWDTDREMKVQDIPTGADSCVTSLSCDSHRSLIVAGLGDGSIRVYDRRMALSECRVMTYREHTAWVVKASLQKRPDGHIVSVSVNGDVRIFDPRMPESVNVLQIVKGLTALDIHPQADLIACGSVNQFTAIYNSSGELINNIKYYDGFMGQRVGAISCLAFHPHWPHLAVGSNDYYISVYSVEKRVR
T1 sequence (Q9BVC4 whole entry, looked up, other chains not shown): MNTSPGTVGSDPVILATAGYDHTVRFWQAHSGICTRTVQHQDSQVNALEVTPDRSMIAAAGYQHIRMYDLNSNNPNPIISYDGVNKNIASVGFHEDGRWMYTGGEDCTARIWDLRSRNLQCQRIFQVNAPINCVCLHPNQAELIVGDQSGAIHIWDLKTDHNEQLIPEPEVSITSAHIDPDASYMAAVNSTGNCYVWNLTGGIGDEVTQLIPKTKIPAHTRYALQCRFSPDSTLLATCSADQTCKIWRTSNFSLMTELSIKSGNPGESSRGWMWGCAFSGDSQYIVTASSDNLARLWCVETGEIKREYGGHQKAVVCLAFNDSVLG
In short: (§1)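 ARPE-19 cells starved 4 h in EBSS, then refed 1 h in complete medium with 10 μM compound or DMSO. mTORC1 reactivation read by Western blot as phosphorylation of P70 and 4EBP1.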

ARPE-19 [4] = experiment: Induction of autophagy in human ARPE-19 cells assessed as LC3 level at 25 uM measured after 4 hrs under starvation/refeed condition by immunofluorescence analysis; format: functional, cell-based
In short: (§2)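 ARPE-19 cells starved 4 h in EBSS, then refed 1 h in complete medium containing 25 μM compound or DMSO. LC3 punctae imaged by immunofluorescence, with CD63 co-stain.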

ARPE-19 [5] = experiment: Reduction in autophagic flux in human ARPE-19 cells at 25 uM incubated for 4 hrs in complete medium in presence of bafilomycin; format: functional, cell-based
In short: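 ARPE-19 cells in full medium with 100 nM bafilomycin plus compound or DMSO. Autophagic flux read as LC3-II by Western blot.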

[6] = Thermodynamic aqueous solubility of the compound at pH 7.4 measured after 48 hrs by UV-spectrometry method; format: physicochemical; details: read-out: Therm_solubility
[7] = Metabolic stability in mouse plasma assessed as parent compound remaining measured after 24 hrs by LC-MS/MS analysis; format: ADME, cell-free; details: read-out: Stability
mTORC1 (Homo sapiens) [8] = target: T1, mTORC1 (Homo sapiens); experiment: Inhibition of mTORC1 reactivation in human ARPE-19 cells at 25 to 50 uM preincubated for 4 hrs under starvation/refeed condition measured after 1 hr in complete medium by Western blot analysis; format: cell-based; details: dose 25-50 µM, time 5.0 hrs
ARPE-19 [9] = experiment: Induction of autophagy in human ARPE-19 cells assessed as fold increase in LC3 turnover at 25 uM measured after 4 hrs by Western blot analysis; format: functional
In short: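 ARPE-19 human retinal pigment epithelial cells exposed 4 h to compound or DMSO in complete medium without starvation. LC3 conversion read by Western blot as LC3-II/actin ratio and expressed as fold increase over DMSO control, n = 3.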

ARPE-19 [10] = experiment: Induction of autophagy in human ARPE-19 cells assessed as decrease in LC3-2/actin ratio at 10 uM pretreated for 30 mins with cells followed by incubation for 4 hrs under starvation condition by Western blot analysis; format: functional, cell-based; details: time 4.5 hrs
In short: (§3)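 ARPE-19 cells pretreated 30 min at 10 μM (or DMSO). Then 4 h with compound in EBSS starvation medium, or in EBSS with 100 nM bafilomycin. LC3-II/actin quantified by Western blot as fold of DMSO control, n = 3.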

ARPE-19 [11] = experiment: Induction of autophagy in human ARPE-19 cells assessed as increase in LC3-labeled punctae at 25 uM measured after 4 hrs by immunofluorescence analysis relative to control; format: functional, cell-based
In short: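 ARPE-19 cells treated 4 h at 25 μM in complete medium without starvation, or with DMSO. LC3 punctae detected by immunofluorescence, with CD63 as late endosomal/lysosomal marker.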

ARPE-19 [12] = experiment: Induction of autophagy in human ARPE-19 cells assessed as increase in LC3-2 conversion at 10 uM measured after 4 hrs by Western blot analysis; format: functional, cell-based
In short: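 ARPE-19 cells treated 4 h in complete medium without starvation with increasing concentrations (10, 25, 50 μM) or DMSO. LC3 detected by Western blot; LC3-II/actin ratio expressed as fold increase over DMSO control, n = 3.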

ARPE-19 [13] = experiment: Induction of autophagy in human ARPE-19 cells assessed as LC3 accumulation at 25 to 50 uM measured after 4 hrs under refeed condition by immunofluorescence analysis; format: functional, cell-based; details: dose 25-50 µM
[14] = Metabolic stability in human plasma assessed as parent compound remaining measured after 6 hrs by LC-MS/MS analysis; format: ADME, cell-free; details: read-out: Stability
mTORC1 (Homo sapiens) [15] = target: T1, mTORC1 (Homo sapiens); experiment: Inhibition of mTORC1 in human ARPE19 cells measured after 4 hrs by Western blot analysis; format: cell-based; details: ARPE-19, dose 10-50 µM
In short: (§4)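 ARPE-19 cells treated 4 h without starvation with increasing concentrations or DMSO. Basal mTORC1 activity measured by Western blot as phosphorylated P70/total P70, with DMSO set to 100%.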

ARPE-19 [16] = experiment: Induction of autophagy in human ARPE-19 cells assessed as appearance of abnormal punctae at 25 uM measured after 1 hr under starvation/refeed condition by immunofluorescence analysis; format: functional, cell-based; in short: as §2
ARPE-19 [17] = experiment: Induction of autophagy in human ARPE-19 cells assessed as LC3 enlarged structures at 25 uM pretreated for 30 mins with cells followed by incubation for 4 hrs under starvation condition by immunofluorescence analysis; format: functional, cell-based; details: time 4.5 hrs
In short: (§5)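 ARPE-19 cells starved 4 h in EBSS with 25 μM compound or DMSO. LC3-labeled structures imaged by immunofluorescence, with CD63 as late endosomal/lysosomal marker.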

ARPE-19 [18] = experiment: Inhibition of autophagy in human ARPE-19 cells assessed as fold decrease in LC3 turnover at 10 uM pretreated for 30 mins with cells followed by incubation for 4 hrs under starvation condition by Western blot analysis; details: time 4.5 hrs
[19] = Metabolic stability in mouse liver microsomes assessed as half life at 1 uM by LC-MS/MS analysis; format: ADME, Microsome
mTORC1 (Homo sapiens) [20] = target: T1, mTORC1 (Homo sapiens); experiment: Inhibition of mTORC1 reactivation in human ARPE-19 cells assessed as reduction of 4E-BP1 phosphorylation at 10 uM preincubated for 4 hrs under starvation/refeed condition measured after 1 hr in complete medium by Western blot analysis; format: cell-based; details: time 5.0 hrs; in short: as §1
ARPE-19 [21] = experiment: Induction of autophagy in human ARPE-19 cells assessed as decrease in LC3-2/actin ratio at 10 uM pretreated for 30 mins with cells followed by incubation for 4 hrs under starvation condition in presence of bafilomycin by Western blot analysis; format: functional, cell-based; details: time 4.5 hrs; in short: as §3
mTORC1 (Homo sapiens) [22] = target: T1, mTORC1 (Homo sapiens); experiment: Inhibition of mTORC1 in human ARPE19 cells at 10 to 50 uM measured after 4 hrs by Western blot analysis related to control; format: cell-based; details: ARPE-19, dose 10-50 µM; in short: as §4
[23] = Metabolic stability in mouse plasma assessed as parent compound remaining measured after 6 hrs by LC-MS/MS analysis; format: ADME, cell-free; details: read-out: Stability
ARPE-19 [24] = experiment: Induction of autophagy in human ARPE-19 cells assessed as appearance of LC3 non-uniformed shapes at 25 uM pretreated for 30 mins with cells followed by incubation for 4 hrs under starvation condition by immunofluorescence analysis; format: functional, cell-based; details: time 4.5 hrs; in short: as §5
mTORC1 (Homo sapiens) [25] = target: T1, mTORC1 (Homo sapiens); experiment: Inhibition of mTORC1 in human ARPE19 cells assessed as decrease in P70/total P70 phosphorylation level at 10 uM measured after 4 hrs by Western blot analysis; format: cell-based; details: ARPE-19; in short: as §4

Cn1cnc(N)c2ncnc1-2 [3-METHYLADENINE]
EC50 (MIA PaCa-2): > 100 µM

C#Cc1cccc(Nc2ncnc3cc(OCCOC)c(OCCOC)cc23)c1 [ERLOTINIB]
EC50 (MIA PaCa-2): 27 µM

Fc1ccc(CNc2ncnc3ccc(F)cc23)cc1
EC50 (MIA PaCa-2): 20 µM

CNC(=O)c1cccc(Cn2nc(C)c(NC(=O)c3ccc(COc4ccc(Cl)cc4)cc3)c2C)c1
EC50 (MIA PaCa-2): 4.2 µM

Cc1nn(Cc2cccc(C(=O)N(C)C)c2)c(C)c1NC(=O)c1ccc(COc2ccccc2)cc1
EC50 (MIA PaCa-2): 6.4 µM

CNC(=O)c1cccc(Cn2nc(C)c(NC(=O)c3ccc(COc4ccccc4C(F)(F)F)cc3)c2C)c1
EC50 (MIA PaCa-2): 10 µM

Cc1nn(Cc2ccccc2)c(C)c1NC(=O)c1ccc(COc2ccccc2)cc1
EC50 (MIA PaCa-2): 10 µM

CNC(=O)c1cccc(Cn2nc(C)c(NC(=O)c3ccc(COc4ccccc4Cl)cc3)c2C)c1
EC50 (MIA PaCa-2): 6.3 µM

CNC(=O)c1cccc(Cn2nc(C)c(NC(=O)c3ccc(COc4ccc(C(F)(F)F)cc4)cc3)c2C)c1
remaining at 24 h [1]: 100%
EC50 at 72 h [2]: 47.9 µM
Activity (mTORC1 (Homo sapiens) [3]): inactive
Activity (ARPE-19 [4]): Active
Activity (ARPE-19 [5]): inactive
solubility thermodynamic at 48 h [6]: 67.3 µM (≈ 36.1 µg/mL)
remaining at 24 h [7]: 77%
inhibition (mTORC1 (Homo sapiens) [8]): Active
fold change (FC) (ARPE-19 [9]): 2.7
Activity (ARPE-19 [10]): Active
Activity (ARPE-19 [11]): Active
Activity (ARPE-19 [12]): Active
Activity (ARPE-19 [13]): Active
remaining at 6 h [14]: 99%
inhibition (mTORC1 (Homo sapiens) [15]): Dose-Dependent Effect
Activity (ARPE-19 [16]): Active
EC50 (MIA PaCa-2): 0.8 µM
Activity (ARPE-19 [17]): Active
fold change (FC) (ARPE-19 [18]): 1.2
half-life at 1 µM [19]: 1 h
Activity (mTORC1 (Homo sapiens) [20]): inactive
Activity (ARPE-19 [21]): inactive
inhibition (mTORC1 (Homo sapiens) [22]): 46%
remaining at 6 h [23]: 91%
Activity (ARPE-19 [24]): Active
inhibition (mTORC1 (Homo sapiens) [25]): Active

CNC(=O)c1cccc(Cn2nc(C)c(NC(=O)c3ccc(COc4cccc(C)c4)cc3)c2C)c1
EC50 (MIA PaCa-2): 6.2 µM

Cc1nn(Cc2cccc(C(N)=O)c2)c(C)c1NC(=O)c1ccc(COc2ccccc2)cc1
EC50 (MIA PaCa-2): 9.2 µM

CNC(=O)c1cccc(Cn2nc(C)c(NC(=O)c3ccc(COC4CCCCC4)cc3)c2C)c1
EC50 (MIA PaCa-2): 14 µM

Nc1ccn([C@@H]2O[C@H](CO)[C@@H](O)C2(F)F)c(=O)n1 [GEMCITABINE]
EC50 (MIA PaCa-2): 0.0015 µM

CNC(=O)c1cccc(Cn2nc(C)c(NC(=O)c3ccc(COc4cccc(Cl)c4)cc3)c2C)c1
EC50 (MIA PaCa-2): 5.9 µM

Cc1nn(Cc2cccc(C(=O)Nc3ccccc3)c2)c(C)c1NC(=O)c1ccc(COc2ccccc2)cc1
EC50 (MIA PaCa-2): 6.4 µM

CNC(=O)c1cccc(Cn2nc(C)c(NC(=O)c3ccc(COc4ccc(C)cc4)cc3)c2C)c1
EC50 (MIA PaCa-2): 2.6 µM

Cc1nn(Cc2ccccc2C(N)=O)c(C)c1NC(=O)c1ccc(COc2ccccc2)cc1
EC50 (MIA PaCa-2): 42 µM

CNC(=O)c1cccc(Cn2nc(C)c(NC(=O)c3ccc(COc4cccc(OC)c4)cc3)c2C)c1
EC50 (MIA PaCa-2): 6.2 µM

CNC(=O)c1cccc(Cn2nc(C)c(NC(=O)c3ccc(COc4ccccc4OC)cc3)c2C)c1
EC50 (MIA PaCa-2): 8.5 µM

Cc1nn(Cc2ccc(C(N)=O)cc2)c(C)c1NC(=O)c1ccc(COc2ccccc2)cc1
EC50 (MIA PaCa-2): > 100 µM

CCN(CC)CCCC(C)Nc1ccnc2cc(Cl)ccc12 (configuration not stated) [CHLOROQUINE]
EC50 (MIA PaCa-2): 14 µM

CNC(=O)c1cccc(Cn2nc(C)c(NC(=O)c3ccc(COc4cccc(C(F)(F)F)c4)cc3)c2C)c1
EC50 (MIA PaCa-2): 2.3 µM

CNC(=O)c1cccc(Cn2nc(C)c(NC(=O)c3ccc(COc4ccccc4C)cc3)c2C)c1
EC50 (MIA PaCa-2): 2.1 µM

CCNC(=O)c1cccc(Cn2nc(C)c(NC(=O)c3ccc(COc4ccccc4)cc3)c2C)c1
EC50 (MIA PaCa-2): 11 µM

Cc1nn(Cc2cccc(C(=O)NC(C)C)c2)c(C)c1NC(=O)c1ccc(COc2ccccc2)cc1
EC50 (MIA PaCa-2): 8.9 µM

CNC(=O)c1cccc(Cn2nc(C)c(NC(=O)c3ccc(COc4ccc(OC)cc4)cc3)c2C)c1
EC50 (MIA PaCa-2): 8 µM

CNC(=O)c1cccc(Cn2nc(C)c(NC(=O)c3ccc(COc4ccccc4)cc3)c2C)c1
EC50 (MIA PaCa-2): 6.2 µM
